Experimental data as given in ChEMBL document CHEMBL4251706, “Elimination of HIV-1 Latently Infected Cells by Gnidimacrin and a Selective HDAC Inhibitor” (ACS Med Chem Lett, 2018).
The source made the active and inactive calls. The rule behind the calls is not given here.

Legend:
[1] = tested on: Human immunodeficiency virus 1; assay: Reactivation of latent HIV1 infected in human U1 cells assessed as increase in p24 production after 48 hrs by ELISA; type: functional, organism-based; details: Human immunodeficiency virus 1, U1, 48 h; read-out: EC50
[2] = tested on: Human immunodeficiency virus 1; assay: Reactivation of latent HIV1 infected in human U1 cells assessed as increase in p24 production after 48 hrs by ELISA relative to vorinostat; type: functional
How it was run: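 U1 cells at 2x10^5 cells/ml incubated with a range of concentrations at 37 °C for 48 h. Supernatant p24 measured by HIV p24 ELISA. EC50 ± SD derived from 3 independent experiments.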

[3] = Cytotoxicity against human U937 cells assessed as reduction in cell viability after 48 hrs by CellTiter-Glo luminescent cell viability assay; type: cell-based, U-937
How it was run: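 U937 cells (HIV-1-negative parental line of U1) at 2x10^5 cells/ml exposed to a range of concentrations for 48 h at 37 °C. Viability read by CellTiter-Glo luminescence. CC50 ± SD derived from 3 independent experiments.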

[4] = Selectivity index, ratio of CC50 for human U937 cells to EC50 for reactivation of latent HIV1 infected in human U1 cells; details: U937 cells (CC50) and latent HIV-1 infected U1 cells (EC50)
[5] = tested on: Human immunodeficiency virus 1; assay: Reactivation of latent HIV1 infected in human J-Lat A2 cells assessed as increase in GFP positive cells at 1 uM after 72 hrs by flow cytometric analysis; type: functional, organism-based
How it was run: (§1)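 J-Lat (A2) cells, 1x10^6 cells/well, incubated with the test agent at 37 °C for 72 h. GFP-expressing cells and percent viable cells measured by flow cytometry. Two independent experiments.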

[6] = Cytotoxicity against human J-Lat (A2) cells assessed as effect on cell viability at 1 uM after 72 hrs by flow cytometric analysis; type: cell-based; how it was run: as §1
[7] = tested on: Human immunodeficiency virus 1; assay: Reactivation of latent HIV1 infected in human U1 cells/uninfected U937 cell mixture assessed as reduction in proviral DNA level at 0.57 uM supplemented with fresh medium containing compound every 3 days for 18 days measured post last dose by PCR analysis; type: functional, organism-based
How it was run: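 U1/U937 (1:4) cultures treated for 18 days with T20 present and refed with compound every 3 days. HIV-1 pol DNA (200 bp) amplified by PCR for 30 cycles, with B2M (779 bp, 25 cycles) as internal control. Products run on 2% agarose gels and densitometry expressed as the treated/DMSO ratio.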

[8] = Cytotoxicity against human Jurkat cells assessed as reduction in cell viability after 72 hrs by CellTiter-Glo luminescent cell viability assay; type: cell-based
[9] = tested on: Human immunodeficiency virus 1; assay: Reactivation of latent HIV1 infected in human U1 cells/uninfected U937 cell mixture assessed as increase in p24 production at 0.57 uM supplemented with fresh medium containing compound every 3 days for 18 days and subsequent dosing at day 18 post dose measured on day 21 by ELISA
[10] = tested on: Human immunodeficiency virus 1; assay: Synergistic reactivation of latent HIV1 infected in human U1 cells assessed as increase in p24 production after 48 hrs in presence of HDAC inhibitor TPB by ELISA; type: functional, organism-based; details: Human immunodeficiency virus 1, U1, 48 h
[11] = tested on: Human immunodeficiency virus 1; assay: Synergistic reactivation of latent HIV1 infected in human J-Lat A2 cells assessed as increase in GFP positive cells after 72 hrs in presence of HDAC inhibitor TPB by flow cytometric analysis relative to control; type: functional
How it was run: (§2)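 J-Lat (A2) cells express GFP on latent HIV-1 activation; 1x10^6 cells/well incubated with LRA(s), alone or in pairs (HDAC inhibitor TPB 0.3 µM or TPyB 1.0 µM), at 37 °C for 72 h; GFP+ cell frequency by flow cytometry; two independent experiments, one-tailed t-test.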

[12] = tested on: Human immunodeficiency virus 1; assay: Reactivation of latent HIV1 infected in human J-Lat A2 cells assessed as increase in GFP positive cells at 80 pM after 72 hrs by flow cytometric analysis relative to control; type: functional; how it was run: as §2
[13] = Cytotoxicity against human J-Lat (A2) cells assessed as effect on cell viability at 80 pM after 72 hrs by flow cytometric analysis; type: cell-based
How it was run: (§3)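 J-Lat (A2) cells, 1x10^6 cells/well, exposed to LRA(s) at 37 °C for 72 h; percent viable cells read by flow cytometry, two independent experiments.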

[14] = tested on: Human immunodeficiency virus 1; assay: Synergistic reactivation of latent HIV1 infected in human PBMC assessed as reduction in HIV1 DNA at 20 pM after 6 days in presence of HDAC inhibitor TPB by SYBR green dye based RT-PCR analysis relative to control; type: functional
[15] = tested on: Human immunodeficiency virus 1; assay: Synergistic reactivation of latent HIV1 infected in human PBMC assessed as reduction in frequency of HIV1 latently infected CD4+ cells at 20 pM preincubated for 6 days followed by PHA-stimulation measured after 48 hrs in presence of HDAC inhibitor TPB by ELISA; type: functional
[16] = tested on: Human immunodeficiency virus 1; assay: Reactivation of latent HIV1 infected in human U1 cells/uninfected U937 cell mixture assessed as increase in p24 production at 26 pM supplemented with fresh medium containing compound every 3 days for 18 days measured at day 9 post dose by ELISA; type: functional, organism-based
How it was run: (§4)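 U1 and U937 cells mixed 1:4 (1x10^5 cells/ml) with LRA(s) (GM 26 pM, TPyB 0.57 µM) or DMSO, plus T20 1 µg/ml, for 18 days. p24 in supernatant read by ELISA every 3 days, after which medium with compound was renewed and cells reset to 1x10^5/ml. At day 18, part of the cells got GM 129 pM for 72 h and were read on day 21.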

[17] = tested on: Human immunodeficiency virus 1; assay: (§5) Synergistic reactivation of latent HIV1 infected in human U1 cells/uninfected U937 cell mixture assessed as increase in p24 production at 26 pM supplemented with fresh medium containing compound every 3 days for 18 days measured at day 6 post dose in presence of HDAC inhibitor TPyB by ELISA; type: functional, organism-based; how it was run: as §4
[18] = tested on: Human immunodeficiency virus 1; assay: Reactivation of latent HIV1 infected in human U1 cells/uninfected U937 cell mixture assessed as p24 level at 26 pM supplemented with fresh medium containing compound every 3 days for 18 days measured at day 18 post dose by ELISA; type: functional; how it was run: as §4
[19] = tested on: Human immunodeficiency virus 1; assay: (§6) Synergistic reactivation of latent HIV1 infected in human U1 cells/uninfected U937 cell mixture assessed as p24 level at 26 pM supplemented with fresh medium containing compound every 3 days for 18 days measured at day 6 post dose in presence of HDAC inhibitor TPyB by ELISA; type: functional; how it was run: as §4
[20] = tested on: Human immunodeficiency virus 1; assay: Reactivation of latent HIV1 infected in human U1 cells/uninfected U937 cell mixture assessed as increase in p24 production at 26 pM supplemented with fresh medium containing compound every 3 days for 18 days and subsequent dosing at 129 pM at day 18 post dose measured on day 21 by ELISA; type: functional, organism-based; how it was run: as §4
[21] = tested on: Human immunodeficiency virus 1; assay: as §5, with “days and subsequent dosing at 129 pM” for “days measured”, “day 18” for “day 6”, “dose measured on day 21” for “dose”; type: functional, organism-based; how it was run: as §4
[22] = tested on: Human immunodeficiency virus 1; assay: as §6, with “reduction in proviral DNA” for “p24”, “measured” for “measured at day 6”, “post last” for “post”, “PCR analysis relative to control” for “ELISA”; type: functional
How it was run: (§7)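 Cells from the 18-day U1/U937 (1:4) co-culture with LRA(s) or DMSO plus T20 were tested for proviral DNA by PCR of HIV-1 pol (200 bp, 30 cycles), with B2M (779 bp, 25 cycles) as internal control. Products run on 2% agarose and quantified by densitometry; values are ratios of treated to DMSO.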

[23] = tested on: Human immunodeficiency virus 1; assay: Reactivation of latent HIV1 infected in human U1 cells/uninfected U937 cell mixture assessed as reduction in proviral DNA level at 26 pM supplemented with fresh medium containing compound every 3 days for 18 days measured post last dose by PCR analysis; type: functional, organism-based; how it was run: as §7
PBMC [24] = assay: Induction of IFNgamma1 production in human PBMC at 2000 pM after 2 days by ELISA (reference value: 29 pg/ml); type: cell-based; details: 48 h, 0.002 µM
PBMC [25] = assay: Induction of IFNgamma1 production in human PBMC at 20 pM after 2 days by ELISA (reference value: 29 pg/ml); type: cell-based; details: 48 h
PBMC [26] = assay: Induction of IFNgamma1 production in human PBMC at 2000 pM after 2 days in presence of 3 uM HDAC inhibitor TPB by ELISA (reference value: 26 pg/ml); type: cell-based; details: 48 h, 0.002 µM
PBMC [27] = assay: Induction of IFNgamma1 production in human PBMC at 20 pM after 2 days in presence of 3 uM HDAC inhibitor TPB by ELISA (reference value: 26 pg/ml); type: cell-based; details: 48 h
PBMC [28] = assay: Induction of IFNgamma1 production in human PBMC at 2000 pM after 2 days in presence of 1 uM HDAC inhibitor TPB by ELISA (reference value: 27 pg/ml); type: cell-based; details: 48 h, 0.002 µM
PBMC [29] = assay: Induction of IFNgamma1 production in human PBMC at 20 pM after 2 days in presence of 1 uM HDAC inhibitor TPB by ELISA (reference value: 27 pg/ml); type: cell-based; details: 48 h
PBMC [30] = assay: Induction of IFNgamma1 production in human PBMC at 2000 pM after 2 days in presence of 0.3 uM HDAC inhibitor SAHA by ELISA (reference value: 25 pg/ml); type: cell-based; details: 48 h, 0.002 µM
PBMC [31] = assay: Induction of IFNgamma1 production in human PBMC at 20 pM after 2 days in presence of 0.3 uM HDAC inhibitor SAHA by ELISA (reference value: 25 pg/ml); type: cell-based; details: 48 h
PBMC [32] = assay: Induction of T-cell activation in human PBMC assessed as increase in CD69 expression at 3 nM measured after 1 day in presence of HDAC inhibitor TPyB by flow cytometric method; type: cell-based; details: 24 h, 0.003 µM
PBMC [33] = assay: Induction of T-cell activation in human PBMC assessed as increase in CD69 expression at 3 nM measured after 1 day in presence of HDAC inhibitor vorinostat by flow cytometric method; type: cell-based; details: 24 h, 0.003 µM
[34] = tested on: Human immunodeficiency virus 1; assay: Ratio of EC50 for reactivation of latent HIV1 infected in human U1 cells to EC50 for synergistic reactivation of latent HIV1 infected in human U1 cells in presence of HDAC inhibitor TPB; type: functional
[35] = tested on: Human immunodeficiency virus 1; assay: Synergistic reactivation of latent HIV1 infected in human U1 cells assessed as increase in p24 production after 48 hrs in presenc of HDAC inhibitor TPB by ELISA relative to vorinostat; type: functional
[36] = tested on: Human immunodeficiency virus 1; assay: Reactivation of latent HIV1 infected in human J-Lat A2 cells assessed as increase in GFP positive cells at 0.5 nM after 72 hrs by flow cytometric analysis; type: functional, organism-based; how it was run: as §2
[37] = Cytotoxicity against human J-Lat (A2) cells assessed as effect on cell viability at 0.5 nM after 72 hrs by flow cytometric analysis; type: cell-based; details: 0.0005 µM; how it was run: as §3

CC(=O)Nc1ccc(C(=O)Nc2nc(-c3cccs3)ccc2N)cc1
EC50 [1]: 5700 nM | fold change (FC) [2]: 1.3 | CC50 at 48 h [3]: 47300 nM | selectivity ratio [4]: 8.2 | Activity [5]: Active | Activity [6]: Non-Toxic | Activity [7]: Active | CC50 at 72 h [8]: 44300 nM | Activity [9]: Active

C=C(C)[C@@]12C[C@@H](COC(=O)c3ccccc3)[C@@]34OC5(O[C@@H]1[C@@H]3[C@@H]1O[C@]1(CO)[C@@H](O)[C@@]1(O)[C@H]4[C@H]([C@H](C)[C@@H]1OC(=O)c1ccccc1)[C@H](C)CCCCCC[C@H]5O)O2 [GNIDIMACRIN]
EC50 [1]: 0.018 nM | fold change (FC) [2]: 12.3 | CC50 at 48 h [3]: 4200 to 4800 nM | selectivity ratio [4]: 260000 to 750000 | EC50 [10]: 0.0056 nM | Activity [11]: 21% | Activity [12]: >5% | Activity [13]: Non-Toxic | fold change (FC) [14]: 1.8 | fold change (FC) [15]: >3 | Activity [16]: Active | Activity [17]: Active | Activity [18]: 49 pg/mL | Activity [19]: 12 pg/mL | Activity [20]: inactive | Activity [21]: inactive | fold change (FC) [22]: 10 | Activity [23]: Active | Activity (PBMC [24]): 164 pg/mL | Activity (PBMC [25]): 35 pg/mL | Activity (PBMC [26]): 42 pg/mL | Activity (PBMC [27]): 32 pg/mL | Activity (PBMC [28]): 47 pg/mL | Activity (PBMC [29]): 34 pg/mL | Activity (PBMC [30]): 39 pg/mL | Activity (PBMC [31]): 30 pg/mL | Activity (PBMC [32]): Toxic | Activity (PBMC [33]): Toxic | Ratio EC50 [34]: >3 | fold change (FC) [35]: 13.8 | CC50 at 72 h [8]: 5300 nM

C/C=C(/C)C(=O)O[C@H]1C(C)=C[C@]23C(=O)[C@@H](C=C(CO)[C@@H](O)[C@]12O)[C@H]1[C@@H](C[C@H]3C)C1(C)C [INGENOL MEBUTATE]
EC50 [1]: 4.8 nM | fold change (FC) [2]: 9.7 | CC50 at 48 h [3]: > 200 nM | selectivity ratio [4]: > 42 | Activity [36]: Active | Activity [37]: Non-Toxic

C/C=C1\NC(=O)[C@H]2CSSCC/C=C/[C@H](CC(=O)N[C@H](C(C)C)C(=O)N2)OC(=O)[C@H](C(C)C)NC1=O [ROMIDEPSIN]
CC50 at 48 h [3]: 0.73 nM | selectivity ratio [4]: 0.66

O=C(CCCCCCC(=O)Nc1ccccc1)NO [VORINOSTAT]
CC50 at 48 h [3]: 780 nM
